Key:
[1] = Chemical stability of compound assessed as half life in PBS at pH 7.3 by RP18-HPLC analysis; format: physicochemical
Method in brief: (§1)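 From 50 mM DMSO stocks, diluted to 1.9 mM hydrolysis solutions in water/DMSO. Reaction started by adding phosphate buffer (50 mM, pH 7.3; 25 mM also stated). Incubated at 37 °C with time-course sampling. Starting material and products (γ-kb-NTP, d4TDP, thymine) followed by analytical rp18 HPLC, from which t½ was calculated.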

[2] = tested on: Human immunodeficiency virus 1; test: Antiviral activity against HIV1 3B infected in human CEM/0 cells assessed as inhibition of virus-induced syncytia cell formation measured after 4 to 5 days by microscopic analysis; format: functional, organism-based; settings: Human immunodeficiency virus 1, 3B, CCRF-CEM
Method in brief: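 Syncytium-inhibition assay in wild-type CEM/0 or TK-deficient CEM/TK⁻ cells, ~3 × 10⁵ cells/mL, infected with 100 CCID₅₀/mL HIV-1(III_B) or HIV-2(ROD), with serial compound dilutions. Incubated 4−5 days at 37 °C in humidified CO₂ atmosphere. Giant cells scored microscopically; EC₅₀ is the concentration halving HIV-induced giant cell formation. Values are the mean ± SD of n = 2−3 independent experiments.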

[3] = Cytotoxicity against human CEM/0 CD4+ T cells assessed as reduction in cell viability; format: cell-based, CCRF-CEM
Method in brief: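 Cytostatic readout: CC₅₀ is the compound concentration inhibiting CEM CD4⁺ T-cell proliferation by 50%. Values are the mean ± SD of n = 2−3 independent experiments.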

[4] = tested on: Human immunodeficiency virus 2; test: Antiviral activity against HIV2 ROD infected in human TK-deficient […] cells assessed as inhibition of viral-induced giant cell formation incubated for 4 to 5 days by microscopy; settings: Human immunodeficiency virus 2, ISOLATE ROD
[5] = tested on: Human immunodeficiency virus 2; test: Antiviral activity against HIV2 ROD infected in human CEM/0 cells assessed as inhibition of virus-induced syncytia cell formation measured after 4 to 5 days by microscopic analysis; settings: Human immunodeficiency virus 2, ISOLATE ROD, CCRF-CEM
[6] = Substrate activity at HIV reverse transcriptase assessed as increase in primer extension incubated at 37 degC for 60 mins and at 80 degC for 3 mins in presence of fluorescent-lebelled dATP, dCTP and dGTP by PAGE analysis; format: ADME; settings: human immunodeficiency virus, 1.05 h; time 63 min
[7] = Stability in pH 7.3 PBS assessed as pig liver esterase mediated hydrolysis by measuring half life upto 2 hrs by HPLC analysis; format: ADME, Sus scrofa
Method in brief: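 Porcine liver esterase (3 mg/mL in PB) added to compound diluted from a 6.0 mM DMSO/water solution into DMSO and 50 mM phosphate buffer, pH 7.3. Incubated at 37 °C. Timed aliquots snap-frozen in liquid nitrogen, then thawed, sonicated, centrifuged, filtered and analysed by HPLC. t½ calculated as for chemical hydrolysis.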

[8] = Stability of compound in human CEM/0 cell extract assessed as half life by RP18-HPLC analysis; format: ADME, tissue-based, CCRF-CEM
Method in brief: (§2)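 Extract preparation: CEM CD4⁺ T-cells grown in RPMI-1640 to ~3 × 10⁶ cells/mL, washed in cold PB, resuspended at 10⁸ cells/mL, sonicated, clarified at 10,000 rpm and stored at −80 °C. Compounds from 50 mM DMSO stock (diluted to 6.0 mM in DMSO) incubated in the extract. Reactions stopped with THF, put on ice, centrifuged and filtered.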

[9] = Prodrug conversion in PBS buffer at pH 7.3 assessed as pig liver esterase-mediated cleavage of ketobenzyl-residue measured over 800 hrs by HPLC analysis; format: ADME, Sus scrofa; settings: pH 7.3, 800 h
[10] = Prodrug conversion in human CEM/0 cell extract assessed as gamma-kb-d4TTP formation by RP18-HPLC analysis; format: ADME, tissue-based; settings: ccrf-cem; method in brief: as §2
[11] = Prodrug conversion in human CEM/0 cell extract assessed as d4TDP formation by RP18-HPLC analysis; format: ADME, tissue-based; settings: ccrf-cem; method in brief: as §2
[12] = Prodrug conversion in human CEM/0 cell extract assessed as NTP formation by RP18-HPLC analysis; format: ADME, tissue-based; settings: ccrf-cem; method in brief: as §2
[13] = Selectivity index, ratio of CC50 for cytotoxicity against human CEM/0 CD4+ T cells to EC50 for antiviral activity against HIV1 3B infected in human CEM/0 cells; format: toxicity, cell-based; settings: read-out: Ratio CC50/EC50
Method in brief: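 Selectivity index from CC₅₀ (50% inhibition of CEM cell proliferation) and EC₅₀ (50% inhibition of HIV-1(III_B)-induced giant cell formation in CEM/0 cells, 4−5 days, microscopy), both mean ± SD of n = 2−3 independent experiments.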

[14] = Chemical stability of compound in PBS at pH 7.3 by RP18-HPLC analysis; format: physicochemical; settings: buffer; method in brief: as §1
[15] = Prodrug conversion in human CEM/0 cell extract assessed as d4TTP formation after 96 hrs by HPLC analysis; format: ADME, tissue-based; settings: ccrf-cem; method in brief: as §2
[16] = Substrate activity at human DNA polymerase gamma assessed as increase in primer extension incubated at 37 degC for 60 mins and at 80 degC for 3 mins in presence of fluorescent-lebelled dATP, dCTP and dGTP by PAGE analysis; format: ADME; settings: 1.05 h, time 63 min
Method in brief: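 Human DNA polymerase γ (4 U) with Cy3-primer/template duplex 0.20 μM in 60 mM Tris-HCl pH 8, 5 mM MgOAc, 1.0 mM DTT, 0.1 mM spermine, 0.01% BSA. Preincubated 5 min at 37 °C without nucleotides, then run 60 min at 37 °C with nucleotides 250 μM, then 80 °C for 3 min. Denaturing 15% PAGE with fluorescence imaging.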

[17] = Prodrug conversion in human CEM/0 cell extract assessed as d4TDP formation after 96 hrs by HPLC analysis; format: ADME, tissue-based; settings: ccrf-cem; method in brief: as §2
[18] = Stability in human CEM/0 cell extract assessed as parent compound remaining after 98 hrs by HPLC analysis; format: ADME, tissue-based, CCRF-CEM; settings: read-out: Stabilty; method in brief: as §2
[19] = Substrate activity at HIV reverse transcriptase assessed as increase in primer extension incubated at 37 degC for 15 mins in presence of radiolabeled dATP, dCTP, and dGTP by PAGE analysis; format: ADME; settings: human immunodeficiency virus, 0.25 h
Method in brief: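 Template 30-mer annealed to a ³²P-labelled 25-mer primer (95 °C, then cooled to −20 °C over 3 h; 20 mM Tris-HCl pH 7.6, 50 mM NaCl). Reaction: 50 mM Tris-HCl pH 8.6, 10 mM MgCl₂, 40 mM KCl, nucleotides 66 μM, HIV-RT 0.2 U, duplex 0.32 μM. Run 15 min at 37 °C, stopped at 80 °C for 3 min. Resolved on denaturing 15% PAGE and read by phosphorimaging.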

[20] = Stability in human CEM/0 cell extract assessed as parent compound remaining up to 98 hrs by HPLC analysis; format: ADME, tissue-based, CCRF-CEM; settings: read-out: Stabilty; method in brief: as §2

Structure (SMILES): CCCCCCCCCCCCCCCCCC(=O)Oc1ccc(COP(=O)(OCc2ccc(OC(=O)CCCC)cc2)OP(=O)(O)OP(=O)(O)OC[C@@H]2C=C[C@H](n3cc(C)c(=O)[nH]c3=O)O2)cc1 (stereo not given in full)
- half-life [1]: 50 h
- EC50 [2]: 120 nM
- CC50 [3]: 33000 nM
- EC50 [4]: 540 nM
- EC50 [5]: 100 nM

Structure (SMILES): Cc1cn([C@H]2C=C[C@@H](COP(=O)(O)OP(=O)(O)OP(=O)(O)O)O2)c(=O)[nH]c1=O [STAVUDINE TRIPHOSPHATE]
- EC50 [2]: 1050 nM
- CC50 [3]: > 100000 nM
- Activity [6]: Active
- EC50 [4]: > 100000 nM
- EC50 [5]: 400 nM

Structure (SMILES): CCCCCCCCCCCCCCCCCC(=O)c1ccc(COP(=O)(OCc2ccc(OC(=O)CCCCCC)cc2)OP(=O)(O)OP(=O)(O)OC[C@@H]2C=C[C@H](n3cc(C)c(=O)[nH]c3=O)O2)cc1 (stereo not given in full)
- half-life [7]: 0.167 h
- half-life [1]: 109 h
- half-life [8]: 6.9 h
- EC50 [2]: 440 nM
- CC50 [3]: 34000 nM
- Drug metabolism [9]: Metabolite_Notdetected
- Drug metabolism [10]: Metabolite_Detected
- Drug metabolism [11]: Metabolite_Detected
- Drug metabolism [12]: Metabolite_Notdetected
- EC50 [4]: 400 nM
- EC50 [5]: 1100 nM

Structure (SMILES): CCCCCCCCCCCCCCCCCC(=O)Oc1ccc(COP(=O)(OCc2ccc(C(=O)CCCCCCCCC)cc2)OP(=O)(O)OP(=O)(O)OC[C@@H]2C=C[C@H](n3cc(C)c(=O)[nH]c3=O)O2)cc1 (stereo not given in full)
- half-life [7]: 0.167 h
- half-life [1]: 94 h
- half-life [8]: 7.8 h
- EC50 [2]: 580 nM
- CC50 [3]: 35000 nM
- Drug metabolism [9]: Metabolite_Notdetected
- Drug metabolism [10]: Metabolite_Detected
- Drug metabolism [11]: Metabolite_Detected
- Drug metabolism [12]: Metabolite_Notdetected
- EC50 [4]: 1100 nM
- EC50 [5]: 780 nM

Structure (SMILES): CCCCCCCCCC(=O)c1ccc(COP(=O)(O)OP(=O)(O)OP(=O)(O)OC[C@H]2O[C@@H](n3cnc4c(N)ncnc43)C[C@@H]2O)cc1
- EC50 [2]: 10000 nM
- CC50 [3]: 74000 nM
- selectivity ratio [13]: 7
- Stabilty [14]: Stable
- Drug metabolism [9]: Metabolite_Notdetected
- EC50 [4]: > 10000 nM
- EC50 [5]: > 10000 nM

Structure (SMILES): CCCCCCCCCC(=O)c1ccc(COP(=O)(OCc2ccc(OC(=O)CCCC)cc2)OP(=O)(O)OP(=O)(O)OC[C@@H]2C=C[C@H](n3cc(C)c(=O)[nH]c3=O)O2)cc1 (stereo not given in full)
- half-life [7]: 0.167 h
- half-life [1]: 43 h
- half-life [8]: 1.1 h
- EC50 [2]: 370 nM
- CC50 [3]: 25000 nM
- Drug metabolism [9]: Metabolite_Notdetected
- Drug metabolism [10]: Metabolite_Detected
- Drug metabolism [11]: Metabolite_Detected
- Drug metabolism [12]: Metabolite_Notdetected
- EC50 [4]: 2500 nM
- EC50 [5]: 1200 nM

Structure (SMILES): CCCCCCCCCC(=O)c1ccc(COP(=O)(O)OP(=O)(O)OP(=O)(O)OC[C@@H]2C=C[C@H](n3cc(C)c(=O)[nH]c3=O)O2)cc1
- half-life [8]: > 30 h
- Drug metabolism [15]: Metabolite_Notdetected
- Activity [16]: Not Active
- Stabilty [14]: Stable
- Drug metabolism [9]: Metabolite_Notdetected
- Drug metabolism [17]: Metabolite_Notdetected
- remaining at 98 h [18]: 89%
- Activity [6]: Active

Structure (SMILES): CCCCCCCCC(=O)Oc1ccc(COP(=O)(OCc2ccc(OC(=O)CCCCCCCC)cc2)OP(=O)(O)OP(=O)(O)OC[C@@H]2C=C[C@H](n3cc(C)c(=O)[nH]c3=O)O2)cc1
- half-life [1]: 52 h
- half-life [8]: 2.5 h
- EC50 [2]: 310 nM
- CC50 [3]: 52000 nM
- EC50 [4]: 2260 nM
- EC50 [5]: 620 nM

Structure (SMILES): CCCCCCCCCCCCCCCCCC(=O)c1ccc(COP(=O)(O)OP(=O)(O)OP(=O)(O)OC[C@@H]2C=C[C@H](n3cc(C)c(=O)[nH]c3=O)O2)cc1
- half-life [8]: > 30 h
- Drug metabolism [15]: Metabolite_Notdetected
- EC50 [2]: 330 nM
- CC50 [3]: 13000 nM
- Activity [16]: Not Active
- Stabilty [14]: Stable
- Drug metabolism [9]: Metabolite_Notdetected
- Drug metabolism [17]: Metabolite_Notdetected
- remaining at 98 h [18]: 89%
- Activity [6]: Active
- EC50 [4]: 260 nM
- EC50 [5]: 600 nM

Structure (SMILES): CCCCCCCCCC(=O)c1ccc(COP(=O)(O)OP(=O)(O)OP(=O)(O)OC[C@H]2O[C@@H](n3cc(C)c(=O)[nH]c3=O)C[C@@H]2O)cc1
- half-life [8]: > 30 h
- EC50 [2]: 6600 nM
- CC50 [3]: 10000 nM
- Activity [19]: Active
- Activity [16]: Not Active
- Stabilty [14]: Stable
- Drug metabolism [9]: Metabolite_Notdetected
- remaining at 98 h [20]: 98%
- EC50 [4]: > 10000 nM
- EC50 [5]: 8800 nM

Structure (SMILES): Cc1cn([C@H]2C=C[C@@H](CO)O2)c(=O)[nH]c1=O [STAVUDINE]
- EC50 [2]: 430 nM
- EC50 [4]: 150000 nM
- EC50 [5]: 220 nM

Structure (SMILES): CCCCCCCCCCCCCCCCCC(=O)Oc1ccc(COP(=O)(OCc2ccc(C(=O)CCCCCCCCCCCCCCCCC)cc2)OP(=O)(O)OP(=O)(O)OC[C@@H]2C=C[C@H](n3cc(C)c(=O)[nH]c3=O)O2)cc1 (stereo not given in full)
- half-life [7]: 0.167 h
- half-life [1]: 11 h
- half-life [8]: 2.1 h
- EC50 [2]: 420 nM
- CC50 [3]: 28000 nM
- Drug metabolism [9]: Metabolite_Notdetected
- Drug metabolism [10]: Metabolite_Detected
- Drug metabolism [11]: Metabolite_Detected
- Drug metabolism [12]: Metabolite_Notdetected
- EC50 [4]: 380 nM
- EC50 [5]: 830 nM

Reference: ChEMBL document CHEMBL4699643, “γ-Ketobenzyl-Modified Nucleoside Triphosphate Prodrugs as Potential Antivirals” (J Med Chem, 2020)
